One series relates to THP1 macrophages. Briefly: In vitro phagocytosis of opsonized nanobeads by THP1 macrophages. The class given is cell-based, human. The conditions noted are these: THP1, DMSO solvent. In a few lines: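 Fluorescent 100-nm streptavidin-coated polystyrene beads, opsonized with antistreptavidin antibody, with or without attached hCD47, given to THP1 cells in vitro. Phagocytosis scored at 45 min. Cultures fixed without permeabilization, and non-ingested beads immunostained with a secondary antibody against the antistreptavidin opsonin. Data as means ± SEM.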

The test system of another series is macrophages / phagocytes. Briefly: Circulation of nanobeads in NSG mice. The class given is in vivo, mouse (NSG). The conditions noted are these: opsonized nanobeads, i.v.
Series [1] in a line: Organ localization of nanobeads by whole-body NIRF imaging. The class given is in vivo, mouse (NSG). As to conditions: NIRF beads.

Turning to `O=S(=O)(O)c1ccc2cc(N=Nc3cc(S(=O)(=O)O)c4cccnc4c3O)ccc2c1` [NSC-87877], the “reversal of hCD47 inhibition of uptake” value in the series with THP1 macrophages (SHP1 inhibition, hCD47 beads) is recorded as “blocks the inhibition of uptake by hCD47”.

Consider `Cc1ccc2c(c1)C(=O)C1(O)CCN(c3ccccc3)C1=N2` (stereo not shown) [blebbistatin], for which the “inhibition of uptake by 50 µM compound” value with THP1 macrophages (50 µM, inhibition of myosin-IIA) is listed as “inhibited”.

B1: mCD47: recombinant mouse CD47 (protein, UniProt Q61735 19-303, looked up)
Leukocyte surface antigen CD47: QLLFSNVNSIEFTSCNETVVIPCIVRNVEAQSTEEMFVKWKLNKSYIFIYDGNKNSTTTDQNFTSAKISVSDLINGIASLKMDKRDAMVGNYTCEVTELSREGKTVIELKNRTVSWFSPNEKILIVIFPILAILLFWGKFGILTLKYKSSHTNKRIILLLVAGLVLTVIVVVGAILLIPGEKPVKNASGLGLIVISTGILILLQYNVFMTAFGMTSFTIAILITQVLGYVLALVGLCLCIMACEPVHGPLLISGLGIIALAELLGLVYMKFVASNQRTIQPPRNR
With B1, the “effect on circulation / clearance of nanobeads” value in the series with macrophages / phagocytes was “enhanced persistence in circulation”. Besides, the “splenic / organ localization of nanobeads” value in series [1] is recorded as “moderate but suppressed splenic localization”.

The values above are taken from publication PMC3966479 (Science (New York, N.Y.), 2013).
